Measured values from ChEMBL document CHEMBL2434966, “Novel N-4-piperazinyl-ciprofloxacin-chalcone hybrids: synthesis, physicochemical properties, anticancer and topoisomerase I and II inhibitory activity” (Eur J Med Chem, 2013).

Assays:
[1] = tested on: Malme-3M; experiment: Growth inhibition of human MALME-3M cells after 48 hrs by sulforhodamine B assay; format: functional
How it was run: (§1)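 NCI 60-panel five-dose test at 10-fold dilutions, 10^-4 to 10^-8 M, with 48 h continuous exposure and SRB protein read-out. Percent growth derived from time-zero, untreated-control and treated absorbances. GI50 is the concentration where [(Ti-Tz)/(C-Tz)]×100 = 50. TGI is taken at Ti = Tz. LC50 is taken at [(Ti-Tz)/Tz]×100 = -50.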

[2] = tested on: NCI-H322M; experiment: Growth inhibition of human NCI-H322M cells assessed as cell growth at 10^-5 M after 48 hrs by sulforhodamine B assay; format: functional; conditions: read-out: Activity
How it was run: (§2)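 NCI 60-cell-line primary one-dose screen. Cells were exposed to a single 10^-5 M concentration for 48 h. The end point was sulforhodamine B protein staining, read spectrophotometrically. Results are reported as percent growth of treated cells relative to untreated control cells.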

[3] = tested on: MDA-MB-231; experiment: Growth inhibition of human MDA-MB-231 cells assessed as cell growth at 10^-5 M after 48 hrs by sulforhodamine B assay; format: functional; conditions: MDA-MB-231, 48 h, read-out: Activity; how it was run: as §2
[4] = tested on: LOX IMVI; experiment: Growth inhibition of human LOXIMVI cells after 48 hrs by sulforhodamine B assay; format: functional; how it was run: as §1
[5] = tested on: MCF7; experiment: Growth inhibition of human MCF7 cells after 48 hrs by sulforhodamine B assay; format: functional; conditions: MCF7, 48 h; how it was run: as §1
[6] = tested on: A549; experiment: Growth inhibition of human A549/ATCC cells after 48 hrs by sulforhodamine B assay; format: functional; conditions: A549, 48 h; how it was run: as §1
[7] = tested on: SK-MEL-28; experiment: Growth inhibition of human SK-MEL-28 cells assessed as cell growth at 10^-5 M after 48 hrs by sulforhodamine B assay; format: functional; conditions: SK-MEL-28, 48 h, read-out: Activity; how it was run: as §2
[8] = tested on: UO-31; experiment: Growth inhibition of human UO31 cells assessed as cell growth at 10^-5 M after 48 hrs by sulforhodamine B assay; format: functional; conditions: UO-31, 48 h, read-out: Activity
How it was run: (§3)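 NCI primary one-dose screen: single concentration of 10^-5 M added to culture, 48 h incubation, SRB protein-dye endpoint. Percent growth of treated cells measured spectrophotometrically against untreated controls.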

[9] = tested on: MOLT-4; experiment: Growth inhibition of human MOLT4 cells after 48 hrs by sulforhodamine B assay; format: functional; conditions: MOLT-4, 48 h; for CC50: read-out: LC50 (the source's name)
How it was run: (§4)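 NCI five-dose screen on the full 60-cell-line panel. Cells were given 10-fold dilutions from 10^-4 to 10^-8 M with continuous 48 h exposure, and growth was read by SRB staining. Percent growth was taken from time-zero, control and treated absorbances. GI50, TGI and LC50 were then derived, the GI50 being the concentration that gives a 50% lower net protein increase than control.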

[10] = tested on: SNB-19; experiment: Growth inhibition of human SNB19 cells assessed as cell growth at 10^-5 M after 48 hrs by sulforhodamine B assay; format: functional; conditions: SNB-19, 48 h, read-out: Activity; how it was run: as §3
[11] = tested on: SK-MEL-2; experiment: Growth inhibition of human SK-MEL-2 cells assessed as cell growth at 10^-5 M after 48 hrs by sulforhodamine B assay; format: functional; conditions: SK-MEL-2, 48 h, read-out: Activity; how it was run: as §2
[12] = tested on: NCI-H226; experiment: Growth inhibition of human NCI-H226 cells after 48 hrs by sulforhodamine B assay; format: functional; conditions: NCI-H226, 48 h; for CC50: read-out: LC50 (the source's name); how it was run: as §4
[13] = tested on: UACC-62; experiment: Growth inhibition of human UACC62 cells assessed as cell growth at 10^-5 M after 48 hrs by sulforhodamine B assay; format: functional; conditions: UACC-62, 48 h, read-out: Activity; how it was run: as §3
[14] = target: T1, DNA topoisomerase 1 (Homo sapiens) (UniProt P11387); experiment: Inhibition of human recombinant topoisomerase 1-mediated relaxation of supercoiled pBR322 DNA at 100 uM after 30 mins by agarose gel electrophoresis relative to control
T1 sequence (whole entry): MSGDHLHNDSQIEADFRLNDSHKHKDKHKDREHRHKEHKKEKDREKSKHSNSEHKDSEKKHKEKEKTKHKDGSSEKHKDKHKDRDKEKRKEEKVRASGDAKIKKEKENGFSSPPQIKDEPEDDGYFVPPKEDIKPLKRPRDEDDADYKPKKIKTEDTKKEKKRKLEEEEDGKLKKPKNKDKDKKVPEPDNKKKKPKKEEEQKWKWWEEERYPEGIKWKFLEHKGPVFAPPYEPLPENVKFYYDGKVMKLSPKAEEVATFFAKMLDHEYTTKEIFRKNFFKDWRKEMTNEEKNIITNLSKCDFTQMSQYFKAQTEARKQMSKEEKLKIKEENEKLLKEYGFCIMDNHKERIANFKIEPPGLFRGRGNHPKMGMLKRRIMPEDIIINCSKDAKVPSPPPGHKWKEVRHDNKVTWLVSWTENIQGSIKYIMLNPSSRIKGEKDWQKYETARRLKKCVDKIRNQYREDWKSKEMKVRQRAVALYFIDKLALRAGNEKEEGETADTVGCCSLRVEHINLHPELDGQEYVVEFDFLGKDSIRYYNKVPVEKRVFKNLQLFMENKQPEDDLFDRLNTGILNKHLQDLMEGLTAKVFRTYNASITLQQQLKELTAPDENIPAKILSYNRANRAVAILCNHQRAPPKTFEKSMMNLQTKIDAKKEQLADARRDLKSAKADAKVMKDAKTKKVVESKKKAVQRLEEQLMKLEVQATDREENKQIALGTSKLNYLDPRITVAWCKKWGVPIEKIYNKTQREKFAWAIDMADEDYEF
How it was run: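 Recombinant human topo I (0.4 units) with 100 ng supercoiled pBR322, 37 °C for 30 min in Tris-HCl pH 7.9, 150 mM NaCl, 0.1% BSA, 1 mM spermidine, 5% glycerol. Compounds came from 20 mM DMSO stocks, with matched DMSO in the enzyme-only control. Stopped with sarcosyl; 1% agarose/TAE gel, ethidium stain, UV densitometry. Camptothecin was the positive control.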

[15] = tested on: HOP-92; experiment: Growth inhibition of human HOP92 cells after 48 hrs by sulforhodamine B assay; format: functional; conditions: HOP-92, 48 h; how it was run: as §1

COc1cc(/C=C/C(=O)c2ccc(NC(=O)CN3CCN(c4cc5c(cc4F)c(=O)c(C(=O)O)cn5C4CC4)CC3)cc2)cc(OC)c1OC
GI50 [1]: 1.81 µM | LC50 [1]: > 100 µM | TGI [1]: 7.65 µM | growth at 10 µM [2]: -7.05% | growth at 10 µM [3]: 27.6% | GI50 [4]: 0.53 µM | LC50 (concentration killing 50% of starting cells) [4]: > 100 µM | TGI [4]: 2.65 µM | GI50 [5]: 0.47 µM | LC50 (50% net cell kill) [5]: > 100 µM | TGI [5]: > 100 µM | GI50 [6]: 0.37 µM | LC50 (concentration giving 50% net cell kill) [6]: > 100 µM | TGI [6]: 2.14 µM | growth at 10 µM [7]: 34% | growth at 10 µM [8]: 2.96% | GI50 [9]: 0.31 µM | CC50 [9]: > 100 µM | growth at 10 µM [10]: 34.9% | growth at 10 µM [11]: 30% | GI50 [12]: 0.95 µM | TGI [12]: 26 µM | CC50 [12]: > 100 µM | growth at 10 µM [13]: -23.5% | inhibition [14]: 67.4%

O=C(CN1CCN(c2cc3c(cc2F)c(=O)c(C(=O)O)cn3C2CC2)CC1)Nc1ccc(C(=O)/C=C/c2ccccc2)cc1
GI50 [1]: 2.89 µM | LC50 [1]: > 100 µM | TGI [1]: 8.87 µM | growth at 10 µM [2]: 73.7% | growth at 10 µM [3]: 55.1% | GI50 [4]: 2.32 µM | LC50 (concentration killing 50% of starting cells) [4]: > 100 µM | TGI [4]: > 100 µM | GI50 [5]: 3.52 µM | LC50 (50% net cell kill) [5]: > 100 µM | TGI [5]: > 100 µM | GI50 [6]: 2.41 µM | LC50 (concentration giving 50% net cell kill) [6]: > 100 µM | GI50 [15]: 0.43 µM | TGI [15]: 3.82 µM | CC50 ([15]; read-out: LC50 (the source's name)): > 100 µM | growth at 10 µM [7]: 85.7% | growth at 10 µM [8]: 45% | GI50 [9]: 5.13 µM | TGI [9]: > 100 µM | CC50 [9]: > 100 µM | growth at 10 µM [10]: 40.3% | growth at 10 µM [11]: 53.7% | GI50 [12]: 6.83 µM | TGI [12]: > 100 µM | CC50 [12]: > 100 µM | growth at 10 µM [13]: 35.5% | inhibition [14]: 57.2%
